Source: ChEMBL document CHEMBL4689842, “EUbOPEN Chemogenomics Library wave 1” (2021)
Several values for one entry are separate records, joined by “and”; a condition that tells them apart may be missing. Identical values can stand only once.

Test system: HEK-293T
Assay: Multiplex assay against HEK293T;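 as to Population Tubulin-Different-Phenotype (%): share of the cells with healthy nuclei that show this phenotype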
Format: toxicity, cell-based
Details: human
How it was run: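 Phenotypes for tubulin, mitochondrial mass and membrane permeability are expressed as per cents of healthy-nucleus cells. Cells were stained live at seeding with Hoechst33342, BioTracker Green Microtubule Cytoskeleton Dye, MitoTracker Red and Annexin V Alexa Fluor 680, then imaged after compound addition on a CQ1 microscope at 37°C and 5% CO2. Machine-learning gating in CellPathfinder separated Hoechst high-intensity objects from normal cells, divided normal cells by nuclear state (healthy, pyknosed, fragmented) and divided pyknosed cells into mitotic or apoptotic.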

[1] = 12 h, 1 µM, compound concentration 1 uM, replicate 1
[2] = 12 h, 1 µM, compound concentration 1 uM, replicate 2
[3] = 12 h, 10 µM, compound concentration 10 uM, replicate 1
[4] = 12 h, 10 µM, compound concentration 10 uM, replicate 2
[5] = 24 h, 1 µM, compound concentration 1 uM, replicate 1
[6] = 24 h, 1 µM, compound concentration 1 uM, replicate 2
[7] = 24 h, 10 µM, compound concentration 10 uM, replicate 1
[8] = 24 h, 10 µM, compound concentration 10 uM, replicate 2
[9] = 48 h, 10 µM, compound concentration 10 uM, replicate 1
[10] = 48 h, 10 µM, compound concentration 10 uM, replicate 2

## NC(=O)Nc1cc(-c2cccc(F)c2)sc1C(=O)N[C@H]1CCCNC1 [AZD-7762]
[1]
  Population Fragmented Nuclei (%): 18%
  Population Healthy Nuclei (%): 54%
  Population Hoechst High Intensity Objects (%): 13%
  Population Mitochondria Different-Phenotype (%): 5%
  Population Normal (%): 86%
  Population Pyknosed Nuclei (%): 26%
  Population Tubulin-Different-Phenotype (%): 3%
  Total Cell Count: 661
[2]
  Population Apoptotic (%): 18%
  Population Fragmented Nuclei (%): 6%
  Population Healthy Nuclei (%): 73%
  Population Hoechst High Intensity Objects (%): 5%
  Population Membrane Permeable-Phenotype (%): 5%
  Population Mitochondria Different-Phenotype (%): 20%
  Population Mitotic Cells (%): 81%
  Population Normal (%): 94%
  Population Pyknosed Nuclei (%): 19%
  Population Tubulin-Different-Phenotype (%): 25%
  Total Cell Count: 1132
[3]
  Population Fragmented Nuclei (%): 28% and 23%
  Population Hoechst High Intensity Objects (%): 18% and 14%
  Population Membrane Permeable-Phenotype (%): 5% and 4%
  Population Normal (%): 81% and 85%
  Population Pyknosed Nuclei (%): 59% and 21%
[4]
  Population Apoptotic (%): 27% and 9%
  Population Fragmented Nuclei (%): 8% and 10%
  Population Healthy Nuclei (%): 28% and 66%
  Population Hoechst High Intensity Objects (%): 4% and 2%
  Population Membrane Permeable-Phenotype (%): 0% and 3%
  Population Mitochondria Different-Phenotype (%): 30% and 18%
  Population Mitotic Cells (%): 72% and 90%
  Population Normal (%): 95% and 97%
  Population Pyknosed Nuclei (%): 63% and 22%
  Population Tubulin-Different-Phenotype (%): 14% and 21%
[5]
  Population Apoptotic (%): 19%
  Population Fragmented Nuclei (%): 18%
  Population Healthy Nuclei (%): 42%
  Population Hoechst High Intensity Objects (%): 12%
  Population Membrane Permeable-Phenotype (%): 9%
  Population Mitochondria Different-Phenotype (%): 7%
  Population Mitotic Cells (%): 80%
  Population Normal (%): 87%
  Population Pyknosed Nuclei (%): 38%
  Population Tubulin-Different-Phenotype (%): 14%
  Total Cell Count: 632
[6]
  Population Apoptotic (%): 35%
  Population Fragmented Nuclei (%): 8%
  Population Healthy Nuclei (%): 39%
  Population Hoechst High Intensity Objects (%): 6%
  Population Membrane Permeable-Phenotype (%): 8%
  Population Mitochondria Different-Phenotype (%): 33%
  Population Mitotic Cells (%): 64%
  Population Normal (%): 93%
  Population Pyknosed Nuclei (%): 51%
  Population Tubulin-Different-Phenotype (%): 62%
  Total Cell Count: 1019
[7]
  Population Apoptotic (%): 26% and 66%
  Population Fragmented Nuclei (%): 22% and 33%
  Population Hoechst High Intensity Objects (%): 13% and 14%
  Population Membrane Permeable-Phenotype (%): 8% and 0%
  Population Mitotic Cells (%): 73% and 33%
  Population Normal (%): 86% and 85%
  Population Pyknosed Nuclei (%): 36% and 58%
  Population Tubulin-Different-Phenotype (%): 36% and 50%
[8]
  Population Apoptotic (%): 52% and 23%
  Population Fragmented Nuclei (%): 12% and 17%
  Population Hoechst High Intensity Objects (%): 6% and 5%
  Population Membrane Permeable-Phenotype (%): 10%
  Population Mitochondria Different-Phenotype (%): 20% and 48%
  Population Mitotic Cells (%): 47% and 76%
  Population Normal (%): 93% and 95%
  Population Pyknosed Nuclei (%): 80% and 47%
  Population Tubulin-Different-Phenotype (%): 30% and 63%
[9]
  Population Apoptotic (%): 75%
  Population Fragmented Nuclei (%): 43%
  Population Healthy Nuclei (%): 3%
  Population Hoechst High Intensity Objects (%): 21%
  Population Membrane Permeable-Phenotype (%): 0%
  Population Mitochondria Different-Phenotype (%): 100%
  Population Mitotic Cells (%): 25%
  Population Normal (%): 78%
  Population Pyknosed Nuclei (%): 53%
  Population Tubulin-Different-Phenotype (%): 0%
  Total Cell Count: 191
[10]
  Population Fragmented Nuclei (%): 13%
  Population Healthy Nuclei (%): 12%
  Population Hoechst High Intensity Objects (%): 8%
  Population Membrane Permeable-Phenotype (%): 5%
  Population Mitochondria Different-Phenotype (%): 66%
  Population Mitotic Cells (%): 24%
  Population Normal (%): 91%
  Population Pyknosed Nuclei (%): 74%
  Population Tubulin-Different-Phenotype (%): 61%
  Total Cell Count: 161
